Active and inactive are the calls of the source. The rule behind the calls is not given here.
Experiments:
[1] = target: Voltage-dependent T-type calcium channel subunit alpha-1G (Homo sapiens) (UniProt O43497); test: Inhibition of T type calcium channel subunit alpha-1G at 10 uM in HEK293 cells; assay type: cell-based
Outline: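 Whole-cell patch clamp on α1G T-type channel expressed in HEK293 cells, test compound at 10 µM. Currents evoked every 15 s by 50 ms depolarizing step from 100 to 30 mV (signs as printed). % inhibition = 100[(C−D)/C], C and D being peak current before and with drug. Three independent experiments.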

[2] = target: Voltage-dependent N-type calcium channel subunit alpha-1B (Homo sapiens) (UniProt Q00975); test: Inhibition of N type calcium channel subunit Alpha-1B at 10 uM in HEK293 cells; assay type: cell-based
A549 = test: Inhibition of human A549 cell growth by SRB assay; assay type: functional
Outline: (§1)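 Cells grown in RPMI 1640 with 10% heat-inactivated FBS, 37 °C, 5% CO2. Seeded, exposed to various sample concentrations in triplicate for 72 h, then formalin-fixed 30 min at room temperature. Stained with 0.4% SRB 30 min, washed with 1% acetic acid, bound dye dissolved in 10 mM unbuffered Tris base, OD read at 520 nm. GI50 from dose–response curves, three independent experiments.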

HCT-15 = test: Inhibition of human HCT15 cell growth by SRB assay; assay type: functional; outline: as §1
KB = test: Inhibition of human KB cell growth by SRB assay; assay type: functional; outline: as §1
SK-MEL-2 = test: Inhibition of human SK-MEL-2 cell growth by SRB assay; assay type: functional, cell-based; outline: as §1
SK-OV-3 = test: Inhibition of human SKOV3 cell growth by SRB assay; assay type: functional; outline: as §1
HEK293 = test: Cytotoxicity against HEK293 cells at 100 uM; assay type: functional, cell-based; settings: Homo sapiens
[3] = test system: T-type calcium channel Cav3.1 (α1G); test: Inhibition of T-type calcium channel Cav3.1; settings: Homo sapiens

Chain of Voltage-dependent N-type calcium channel subunit alpha-1B (Homo sapiens) (Q00975 whole entry, looked up): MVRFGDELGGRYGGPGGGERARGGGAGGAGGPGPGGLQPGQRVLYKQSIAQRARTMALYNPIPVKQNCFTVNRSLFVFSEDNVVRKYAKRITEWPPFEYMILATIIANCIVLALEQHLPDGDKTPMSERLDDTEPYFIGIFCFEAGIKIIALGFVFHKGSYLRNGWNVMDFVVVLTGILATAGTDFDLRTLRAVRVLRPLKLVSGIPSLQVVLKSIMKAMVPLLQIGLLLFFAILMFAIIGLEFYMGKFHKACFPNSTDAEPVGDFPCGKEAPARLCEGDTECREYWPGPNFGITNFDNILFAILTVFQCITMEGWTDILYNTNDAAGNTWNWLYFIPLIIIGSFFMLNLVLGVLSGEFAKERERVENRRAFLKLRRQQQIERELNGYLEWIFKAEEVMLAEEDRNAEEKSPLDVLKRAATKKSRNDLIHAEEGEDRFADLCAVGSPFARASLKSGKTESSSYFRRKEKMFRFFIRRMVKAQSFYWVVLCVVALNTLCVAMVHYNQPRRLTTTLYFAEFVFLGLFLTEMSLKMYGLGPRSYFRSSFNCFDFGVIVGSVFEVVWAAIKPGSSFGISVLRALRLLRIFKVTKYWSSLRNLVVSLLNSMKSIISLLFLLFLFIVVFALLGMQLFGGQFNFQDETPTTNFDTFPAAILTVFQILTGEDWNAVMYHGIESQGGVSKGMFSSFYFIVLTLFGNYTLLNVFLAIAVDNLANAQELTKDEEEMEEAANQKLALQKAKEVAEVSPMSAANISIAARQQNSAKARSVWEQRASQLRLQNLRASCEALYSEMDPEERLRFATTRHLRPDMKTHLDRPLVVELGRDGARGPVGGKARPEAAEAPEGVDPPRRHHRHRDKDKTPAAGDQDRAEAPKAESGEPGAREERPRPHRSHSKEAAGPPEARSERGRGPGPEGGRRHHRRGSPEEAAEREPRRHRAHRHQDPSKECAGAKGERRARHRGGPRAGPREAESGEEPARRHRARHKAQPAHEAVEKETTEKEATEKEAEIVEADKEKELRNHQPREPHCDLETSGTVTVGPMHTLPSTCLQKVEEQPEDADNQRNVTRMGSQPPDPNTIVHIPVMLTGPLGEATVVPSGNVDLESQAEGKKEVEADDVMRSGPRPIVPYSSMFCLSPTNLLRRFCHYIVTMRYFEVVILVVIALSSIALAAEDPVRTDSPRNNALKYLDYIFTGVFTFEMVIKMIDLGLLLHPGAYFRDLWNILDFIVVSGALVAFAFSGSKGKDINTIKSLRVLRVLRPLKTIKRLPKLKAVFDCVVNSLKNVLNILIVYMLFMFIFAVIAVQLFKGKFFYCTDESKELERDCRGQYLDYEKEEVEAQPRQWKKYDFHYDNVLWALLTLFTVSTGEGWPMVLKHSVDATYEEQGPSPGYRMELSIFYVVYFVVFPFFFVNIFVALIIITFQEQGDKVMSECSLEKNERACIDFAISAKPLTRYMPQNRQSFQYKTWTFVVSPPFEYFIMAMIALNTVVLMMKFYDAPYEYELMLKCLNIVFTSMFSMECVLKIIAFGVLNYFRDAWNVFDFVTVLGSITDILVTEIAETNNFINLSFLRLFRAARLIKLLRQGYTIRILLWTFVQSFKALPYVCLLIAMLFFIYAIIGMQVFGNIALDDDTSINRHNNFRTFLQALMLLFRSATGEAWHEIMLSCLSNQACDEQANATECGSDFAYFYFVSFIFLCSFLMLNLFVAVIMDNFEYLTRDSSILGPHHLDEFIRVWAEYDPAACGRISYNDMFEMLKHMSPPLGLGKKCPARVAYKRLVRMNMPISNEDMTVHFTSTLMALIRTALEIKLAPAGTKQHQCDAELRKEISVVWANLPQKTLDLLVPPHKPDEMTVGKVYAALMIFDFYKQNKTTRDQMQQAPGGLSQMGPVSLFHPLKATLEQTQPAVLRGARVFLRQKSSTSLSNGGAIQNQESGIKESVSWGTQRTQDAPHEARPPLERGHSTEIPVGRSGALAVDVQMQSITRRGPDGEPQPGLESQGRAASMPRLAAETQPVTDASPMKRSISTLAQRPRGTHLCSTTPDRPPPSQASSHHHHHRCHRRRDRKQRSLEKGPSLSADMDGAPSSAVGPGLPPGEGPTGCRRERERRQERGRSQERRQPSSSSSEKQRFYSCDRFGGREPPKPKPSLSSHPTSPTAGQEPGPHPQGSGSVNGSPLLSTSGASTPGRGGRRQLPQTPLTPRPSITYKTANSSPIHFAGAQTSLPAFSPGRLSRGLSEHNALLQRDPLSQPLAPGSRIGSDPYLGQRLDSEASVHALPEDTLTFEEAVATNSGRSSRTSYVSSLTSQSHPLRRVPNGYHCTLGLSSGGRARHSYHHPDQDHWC
Chain of Voltage-dependent T-type calcium channel subunit alpha-1G (Homo sapiens) (O43497 whole entry): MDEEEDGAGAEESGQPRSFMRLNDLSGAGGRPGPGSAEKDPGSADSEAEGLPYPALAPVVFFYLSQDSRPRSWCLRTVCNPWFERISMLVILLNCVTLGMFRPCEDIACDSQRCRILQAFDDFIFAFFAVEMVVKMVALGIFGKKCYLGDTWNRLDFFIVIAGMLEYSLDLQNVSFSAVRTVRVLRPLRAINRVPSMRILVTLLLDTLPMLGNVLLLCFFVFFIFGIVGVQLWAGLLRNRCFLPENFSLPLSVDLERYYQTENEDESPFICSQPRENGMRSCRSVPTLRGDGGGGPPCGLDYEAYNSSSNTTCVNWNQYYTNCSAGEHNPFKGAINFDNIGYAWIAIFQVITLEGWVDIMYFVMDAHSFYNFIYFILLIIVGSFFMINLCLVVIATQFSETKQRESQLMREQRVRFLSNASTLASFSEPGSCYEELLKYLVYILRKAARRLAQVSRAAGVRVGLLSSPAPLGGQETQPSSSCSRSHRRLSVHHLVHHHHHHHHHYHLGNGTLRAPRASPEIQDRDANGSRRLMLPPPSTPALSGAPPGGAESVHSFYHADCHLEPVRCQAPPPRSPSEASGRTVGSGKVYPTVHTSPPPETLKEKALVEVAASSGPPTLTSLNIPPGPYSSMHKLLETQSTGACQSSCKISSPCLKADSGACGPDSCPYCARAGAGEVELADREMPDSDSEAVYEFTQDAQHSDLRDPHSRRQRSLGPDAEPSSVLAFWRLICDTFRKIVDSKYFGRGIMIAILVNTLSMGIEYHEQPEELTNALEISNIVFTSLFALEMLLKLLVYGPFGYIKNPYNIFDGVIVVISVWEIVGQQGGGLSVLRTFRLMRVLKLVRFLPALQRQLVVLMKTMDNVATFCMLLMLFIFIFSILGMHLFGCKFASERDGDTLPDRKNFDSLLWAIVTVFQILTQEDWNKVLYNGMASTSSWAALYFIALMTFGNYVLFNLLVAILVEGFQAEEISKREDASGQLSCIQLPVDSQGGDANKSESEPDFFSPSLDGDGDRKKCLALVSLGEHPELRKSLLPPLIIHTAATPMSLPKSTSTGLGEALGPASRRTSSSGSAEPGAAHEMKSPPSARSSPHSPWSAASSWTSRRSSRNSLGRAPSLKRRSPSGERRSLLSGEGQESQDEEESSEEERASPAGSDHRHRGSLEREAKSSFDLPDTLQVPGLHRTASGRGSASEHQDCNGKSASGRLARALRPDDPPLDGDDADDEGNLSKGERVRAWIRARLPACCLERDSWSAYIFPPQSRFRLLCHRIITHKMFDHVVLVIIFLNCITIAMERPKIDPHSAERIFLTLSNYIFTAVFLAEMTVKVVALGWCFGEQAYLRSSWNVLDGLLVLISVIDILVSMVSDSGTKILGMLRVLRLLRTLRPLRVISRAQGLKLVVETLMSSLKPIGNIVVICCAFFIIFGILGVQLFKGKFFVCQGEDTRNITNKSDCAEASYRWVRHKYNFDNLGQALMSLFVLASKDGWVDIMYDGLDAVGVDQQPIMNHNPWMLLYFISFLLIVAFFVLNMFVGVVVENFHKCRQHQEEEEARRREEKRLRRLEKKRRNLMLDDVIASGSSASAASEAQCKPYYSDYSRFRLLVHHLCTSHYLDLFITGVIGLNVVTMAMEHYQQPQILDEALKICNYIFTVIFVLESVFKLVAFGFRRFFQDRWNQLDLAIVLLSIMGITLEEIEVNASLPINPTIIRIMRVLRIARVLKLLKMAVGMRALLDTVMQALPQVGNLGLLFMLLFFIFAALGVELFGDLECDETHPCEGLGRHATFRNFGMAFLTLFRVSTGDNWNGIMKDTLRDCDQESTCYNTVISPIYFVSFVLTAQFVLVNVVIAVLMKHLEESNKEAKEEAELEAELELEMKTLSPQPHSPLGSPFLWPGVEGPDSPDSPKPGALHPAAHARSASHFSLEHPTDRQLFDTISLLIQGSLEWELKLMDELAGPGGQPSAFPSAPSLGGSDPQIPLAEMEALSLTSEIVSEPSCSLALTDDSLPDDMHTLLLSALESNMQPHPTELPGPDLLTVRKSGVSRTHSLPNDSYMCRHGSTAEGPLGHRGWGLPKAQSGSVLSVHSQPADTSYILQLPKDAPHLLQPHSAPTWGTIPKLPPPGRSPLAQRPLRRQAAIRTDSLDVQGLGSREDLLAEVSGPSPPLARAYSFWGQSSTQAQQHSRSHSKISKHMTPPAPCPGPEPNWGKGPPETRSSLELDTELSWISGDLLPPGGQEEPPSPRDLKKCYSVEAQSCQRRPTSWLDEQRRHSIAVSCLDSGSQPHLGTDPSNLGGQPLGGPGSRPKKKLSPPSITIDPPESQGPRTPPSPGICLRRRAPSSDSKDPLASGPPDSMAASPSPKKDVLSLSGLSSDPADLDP

SMILES | inhibition [1] [%] | inhibition [2] [%] | GI50 (A549) [µM] | GI50 (HCT-15) [µM] | GI50 (KB) [µM] | GI50 (SK-MEL-2) [µM] | GI50 (SK-OV-3) [µM] | Activity (HEK293) | Activity [2] | IC50 [3] [µM]
CCN1C(N(C)C)=Nc2ccccc2C1CC(=O)NCc1ccccc1 (centres undefined) | 34.4 | 27.6 | > 200 | > 200 | > 200 | 50.2 | > 200 | Not toxic |  | 
CCN1C(N(C)C)=Nc2ccccc2C1CC(=O)NCc1ccc(NS(=O)(=O)c2ccc(F)cc2)cc1 (centres undefined) | 62.7 |  | 66.1 | 38.6 | 41.6 | 31.4 | 46.5 | Not toxic | inactive | 
CCN1C(N2CCCCC2)=Nc2ccccc2C1CC(=O)NCc1ccc(NS(=O)(=O)c2ccc(C)cc2)cc1 (centres undefined) | 91.3 |  | 23 | 25.7 | 22.3 | 3.52 | 22.8 | Not toxic | inactive | 0.96
CCN1C(N(C)C)=Nc2ccccc2C1CC(=O)NCc1ccc(NS(=O)(=O)c2ccc(C)cc2)cc1 (centres undefined) | 81.3 | 8.9 | 39.2 | 33.9 | 33.8 | 24.2 | 33.4 | Not toxic |  | 
Nc1ccc(CNC(=O)CC2c3ccccc3N=C(N3CCCCC3)N2c2ccccc2)cc1 (centres undefined) |  | 8.9 | 36.6 | 33.9 | 37.1 | 30.7 | 39.3 | Not toxic |  | 
CCN1C(N2CCCCC2)=Nc2ccccc2C1CC(=O)NCc1ccccc1 (centres undefined) | 59.3 | 9.3 | 95.1 | 74.2 | 108 | 42.5 | 77.8 | Not toxic |  | 
COC(=O)CC1c2ccccc2N=C(NCCCCCN)N1c1ccc(-c2ccccc2)cc1 (centres undefined) |  |  | 3.39 | 3.64 | 3.77 | 3.32 | 3.24 | Not toxic | inactive | 0.56
Cc1ccc(S(=O)(=O)Nc2ccc(CNC(=O)CC3c4ccccc4N=C(N4CCCCC4)N3c3ccccc3)cc2)cc1 (centres undefined) |  | 14.1 | 3.06 | 2.8 | 3.11 | 2.7 | 2.93 | Not toxic |  | 0.17

Source: ChEMBL document CHEMBL1149503, “Growth inhibition of human cancer cells in vitro by T-type calcium channel blockers” (Bioorg Med Chem Lett, 2006)
